Measured values reported in PubChem BioAssay AID588747 (Vanderbilt Specialized Chemistry Center, 2011).
Calls of active or inactive are those of the source.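 The calls were made as follows: active = a dose-dependent rise in calcium signal, with potency and percent of maximal acetylcholine response fitted; inactive = the rest.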

Biological target: Muscarinic acetylcholine receptor M5 (Homo sapiens) (UniProt P08912)
Experiment: M5 positive allosteric modulation, counter-screen, dose response, counter-screen for M4 PAM project, human, CHO cells, calcium fluorescence (AID 588747)
Settings: CHO hM5, calcium Fluo-4 fluorescence, ACh EC20 potentiation; series mostly up to 30 µM; percent ACh max response: at the top concentration
Method in brief: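 Assay system: CHO cells expressing human muscarinic M5 receptor; medium: HBSS with HEPES and 2.5 mM probenecid; also added: acetylcholine at EC20, then acetylcholine at EC80; timing: compound pre-incubation 144 s, EC80 ACh 86 s after EC20, 37 °C; detection: calcium fluorescence with Fluo-4 AM dye; control set: 1 mM acetylcholine as maximal response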

Muscarinic acetylcholine receptor M5 (Homo sapiens), sequence (P08912 whole entry, looked up): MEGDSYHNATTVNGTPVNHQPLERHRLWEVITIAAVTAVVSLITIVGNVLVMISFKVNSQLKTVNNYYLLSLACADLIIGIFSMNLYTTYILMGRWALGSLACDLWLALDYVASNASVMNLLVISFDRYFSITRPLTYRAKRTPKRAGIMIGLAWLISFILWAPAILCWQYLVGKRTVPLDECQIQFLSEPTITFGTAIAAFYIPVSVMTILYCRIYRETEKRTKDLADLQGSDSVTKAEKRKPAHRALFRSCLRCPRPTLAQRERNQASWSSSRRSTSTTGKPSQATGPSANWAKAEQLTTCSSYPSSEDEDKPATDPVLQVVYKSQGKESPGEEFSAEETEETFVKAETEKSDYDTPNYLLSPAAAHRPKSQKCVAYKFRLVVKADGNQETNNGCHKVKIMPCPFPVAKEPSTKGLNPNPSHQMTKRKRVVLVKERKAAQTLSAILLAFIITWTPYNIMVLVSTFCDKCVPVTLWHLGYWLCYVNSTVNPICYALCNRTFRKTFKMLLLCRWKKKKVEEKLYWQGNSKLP

Row | Compound | percent ACh max response
1 | Cc1nc2sc(C(=O)NCc3cccc(F)c3F)c(N)c2c(C)c1Cl | 16.2 (inactive)
2 | Cc1nc2sc(C(=O)NCCc3ccncc3)c(N)c2c(C)c1Cl | 19.3 (inactive)
3 | Cc1nc2sc(C(=O)NCc3ccncn3)c(N)c2c(C)c1Cl | 15.2 (inactive)
4 | Cc1nc2sc(C(=O)NC3CC3)c(N)c2c(C)c1Cl | 17.9 (inactive)
5 | Cc1nc2sc(C(=O)NCc3nccs3)c(N)c2c(C)c1Cl | 18.3 (inactive)
